DTT redox prof: compounds producing H2O2 with reducing agent – biochemical, NIH compound library profiling, artefact control for MLSCN library redox annotation, primary screen | AID 878 | DTT-dependent redox cycling H2O2, phenol red/HRP absorbance; 100% = 100 µM peroxide control, 0% = buffer | 0.03% of 200,000 active | activation, % at 10 µM;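 active = activation of at least 50% relative to the plate's high and low controls in the primary single-dose screen; inactive = activation below 50%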;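 also: compound incubated with DTT at 0.8 mM final as the reducing agent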
Dynein transport: blocks dynein driven cargo transport along microtubules | 3617.4 mouse cells, GR-EGFP nuclear translocation imaging; test concentration mostly 20 µM; stimulated with dexamethasone, 1 µM; hits give low values | z-score, hits read low | 0.47% of 220,000 active | AID 1381;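 active = plate z-score of nuclear minus cytoplasmic receptor signal below a set negative limit, without overly bright fluorescence or cell loss, cut at about -3.5 in these data, passing the limit was not always enough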;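 also: z-score of nuclear minus cytoplasmic ring GR-EGFP intensity difference per well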
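Buffer or medium: tet-free, stripped-serum medium; Also added: dexamethasone, 1.0 µM final; Technique: high-content fluorescence imaging after fixation; Times: 48 h induction, 1 h compound, 30 min dex at 37 °C; Read-out: per-cell GR-EGFP intensity, nucleus versus surrounding cytoplasmic ring, well-averaged.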
Cl transport mod: modulates chloride dependent transport by human KCC2 | B-score of Tl+ flux slope (higher = more flux/activation; lower = inhibition) at 10 µM | Q9H2X9 | 2.2% of 190,000 active | KCC2 cells, thallium flux FluoZin-2 fluorescence;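 active = thallium flux slope and its plate-corrected score both differing from the plate sample mean at a set confidence after two filtering rounds, in either direction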;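 also: slope of fluorescence scaled to starting intensity during 10 to 20 s after thallium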
ROMK primary: modulates human ROMK potassium channel activity. Tet-inducible ROMK, thallium flux fluorescence; actives lie on both sides. P48048. 2% of 130,000 active. AID 1918. B-score at 10 µM;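 active = signal ratio slope over the read window, or its plate-corrected B-score, at least 3 SD from the plate mean, either direction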;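 also: B-score of the F/F0 ratio slope over 7 to 12 s after thallium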
Target sequence (P48048 whole entry, looked up): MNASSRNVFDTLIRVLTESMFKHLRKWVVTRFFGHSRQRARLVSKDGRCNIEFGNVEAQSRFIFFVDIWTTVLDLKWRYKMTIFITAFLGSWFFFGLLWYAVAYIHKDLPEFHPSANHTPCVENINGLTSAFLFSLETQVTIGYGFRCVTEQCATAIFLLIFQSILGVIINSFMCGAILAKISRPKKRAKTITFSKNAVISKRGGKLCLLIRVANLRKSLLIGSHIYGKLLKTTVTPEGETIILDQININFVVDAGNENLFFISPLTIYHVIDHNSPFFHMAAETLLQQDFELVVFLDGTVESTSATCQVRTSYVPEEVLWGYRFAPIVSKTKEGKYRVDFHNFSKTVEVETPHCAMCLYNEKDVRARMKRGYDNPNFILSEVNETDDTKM
Autophagy mod: modulators of autophagy | MEF GFP-LC3 puncta imaging; test concentration mostly 10 µM | calls only at 10 µM (by protocol) | 0.98% of 190,000 active | AID 463193;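 active = percentage of spot-positive cells more than 3 SD above its plate mean, without a fluorescence outlier flag or 80% toxicity; inconclusive = no clear call, values can overlap the other calls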;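 also: spot-positive cell cutoff set from DMSO-treated cells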
KCC2 sec1: KCC2 (human) modulation, secondary assay | 15% of 3,700 active | HEK293-KCC2, thallium flux, FluoZin2 fluorescence; hits give high values | normalised thallium flux (F/F0 slope) at 10 µM | shares compounds with Cl transport mod;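 active = thallium flux slope above the same plate's solvent-only control mean plus 3 SD; inconclusive = the two replicate wells disagree; inactive = no significant difference from solvent-only control wells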
KCC2 bumet counter: thallium flux despite bumetanide block in KCC2 cells, secondary assay 3 | shares compounds with Cl transport mod | 49% of 3,700 active | HEK293-KCC2 + bumetanide/ouabain, thallium flux FluoZin2; hits give high values | normalized thallium flux at 10 µM | AID 1714;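 active = thallium entry rate above the same plate's blocked-transporter control wells by more than 3 SD; inconclusive = the two repeat wells disagree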;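 also: raw slope of fluorescence over initial fluorescence between 10 and 20 s after thallium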
KCC2 sec2: confirmation of human KCC2 transport modulators; normalized thallium flux at 10 µM; shares compounds with Cl transport mod; 23% of 3,700 active; HEK293-KCC2, thallium flux FluoZin2 fluorescence; actives lie on both sides; F/F0 rise rate, 10–20 s post-thallium;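 active = thallium flux slope more than 3 SD above or below the plate's solvent-only control mean, mostly below; inconclusive = the two repeat wells disagreed; inactive = no significant shift from solvent-only controls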;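 also: raw slope with 0.1% DMSO as baseline and bumetanide as block control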
HEK293 Tl flux: parental HEK flux effect, counter-screen | 46% of 3,700 active | shares compounds with Cl transport mod | thallium flux rate (normalised fluorescence) at 10 µM | HEK293 parental cells, thallium flux FluoZin2, ouabain; baseline-ratio fluorescence slope, 10–20 s after thallium;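 active = thallium flux rate significantly above the same plate's solvent-only control wells, beyond their mean plus 3 SD; inconclusive = the two replicate wells gave conflicting results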
KCC2 retest ouab: confirmation of human KCC2 modulators with ouabain | shares compounds with Cl transport mod | HEK293-KCC2, thallium flux FluoZin2 fluorescence; bidirectional: low = inhibitor, high = activator | raw Tl+ flux slope (below DMSO = inhibition, above = activation) at 10 µM | 48% of 3,700 active | AID 1717;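 active = thallium flux slope beyond 3 SD from same-plate DMSO control mean in most replicates, usually higher, sometimes lower; inconclusive = repeat tests gave conflicting results; inactive = no significant difference from controls in most replicates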;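 also: slope of initial-normalized fluorescence between seconds 10 and 20 after thallium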
HEK293 Tl flux2: parental HEK flux effect, counter-screen 2; shares compounds with Cl transport mod; HEK293 parental, thallium flux FluoZin-2 fluorescence slope; thallium flux slope at 10 µM; 33% of 3,700 active; AID 1718;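 active = thallium flux slope above the same plate's solvent-control mean plus 3 SD in both duplicate wells; inconclusive = duplicate wells that disagreed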;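 also: run without ouabain in cells lacking the KCC2 cotransporter; slope of fluorescence scaled to its starting value between 10 and 20 s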
Numbers without * were called inactive; i = inactive; ? = inconclusive; / = no result given; + = active, no number. Hits are enriched below; roughly 4.1% of the tested compounds scored in any of these assays.

SMILES | DTT redox prof | Dynein transport | Cl transport mod | ROMK primary | Autophagy mod | KCC2 sec1 | KCC2 bumet counter | KCC2 sec2 | HEK293 Tl flux | KCC2 retest ouab | HEK293 Tl flux2
C=CCn1c(-c2ccccc2)c[nH]c1=S | 1 | -0.16 | 0.18 | / | i | / | / | / | / | / | /
COC(=O)c1cnn(-c2ccccc2)c1/C=N/NC(=S)Nc1ccccc1 | / | 0.3 | 9.2* | 0.41 | / | 0.0094 | 0.019* | 0.03 | 0.012* | 0.029* | 0.01
CC1=CC2=NC(=O)/C(=C/c3coc4ccc(Cl)cc4c3=O)C(=N)N2O1 | / | 1.4 | -9.5* | / | / | 0.004* | -0.0043* | 0.015* | 0.00044* | 0.0026* | 0.0026*
Cc1snnc1C(=O)NC(=S)Nc1ccccc1 | / | -0.55 | 52* | / | / | 0.026* | 0.089* | ? | 0.047* | 0.064* | 0.014*
Cc1cc(Br)ccc1-n1[nH]c(C)c(C=Nc2cccc3nsnc23)c1=O | -1 | 0.56 | 16* | 0.031 | i | 0.011 | 0.043* | 0.029 | 0.017* | 0.04* | ?
CCc1ccc(-n2cc(-c3ccc([N+](=O)[O-])cc3)[nH]c2=S)cc1 | 1 | -0.18 | 3.7 | 0.13 | i | / | / | / | / | / | /
CC(Sc1nnc(-c2ccco2)o1)C(=O)NCCC1=CCCCC1 (stereo unspecified) | 1 | 0.93 | -1.3 | -0.53 | i | / | / | / | / | / | /
Clc1ccc(-n2nnnc2-c2ccno2)cc1 | / | 1.4 | 0.39 | / | / | / | / | / | / | / | /
CCOC(=O)C1CCN(c2c(NCCC(C)C)c(=O)c2=O)CC1 | / | 0.88 | -0.036 | / | / | / | / | / | / | / | /
O=C(N/N=C\c1cccc(OC(=O)c2ccco2)c1)c1ccc2c(c1)OCO2 | 0 | 0.041 | 0.41 | -0.31 | i | / | / | / | / | / | /
COc1ccc(CSCCc2n[nH]c(=S)n2-c2ccccc2)cc1C | 0 | -1.6 | 55* | / | i | 0.0091 | 0.029* | 0.034 | 0.023* | 0.02 | 0.012
Cc1ccc(NC(=S)NCCN2CCOCC2)cc1F | 0 | -0.74 | 0.00066 | 0.73 | i | / | / | / | / | / | /
CCCCCCN1N=C(C)C(C(=O)c2ccc(Cl)cc2)C1=O (stereo unspecified) | -4 | 0.82 | 5* | 0.61 | i | 0.013* | 0.025* | 0.033 | 0.014* | 0.032* | ?
CC(O)c1nc2ccc(C(=O)O)cc2[nH]1 (stereo unspecified) | / | 1.7 | 0.39 | / | / | / | / | / | / | / | /
CCC(C)N1C(=O)/C(=C/c2c(NCCCOC(C)C)nc3c(C)cccn3c2=O)SC1=S (stereo unspecified) | 4 | -7.4 | -0.12 | / | ? | / | / | / | / | / | /
O=C(c1ccc(Br)cc1)N(Cc1nc2ccccc2c(=O)[nH]1)C1CCCC1 | 0 | -0.41 | 0.15 | / | i | / | / | / | / | / | /
CN(NS(=O)(=O)c1ccc(Br)cc1)c1nc(C(F)(F)F)nc2ccccc12 | -1 | 1.1 | -3.8* | / | i | 0.0066 | 0.0059 | 0.029 | 0.0061 | 0.018* | 0.0098
Cc1ccc(OCc2n[nH]c(=S)n2C2CCCCC2)cc1 | 0 | -0.84 | 13* | 1.2 | i | ? | 0.043* | 0.045* | 0.026* | 0.042* | 0.03*
O=C(NC1CCCCC1)C12CC3CC(CC(Cl)(C3)C1)C2 | 0 | -0.61 | 0.7 | / | i | / | / | / | / | / | /
CN(C(=S)NCCN1CCOCC1)C(c1ccccc1)c1ccccc1 | 1 | -1.2 | 1.1 | 0.79 | i | / | / | / | / | / | /
Cc1cccc(NC(=S)NNc2ncc(C(F)(F)F)cc2Cl)c1 | 0 | 0.58 | 16* | 0.64 | i | 0.011 | 0.12* | 0.032 | 0.027* | 0.055* | 0.014*
COc1ccc(C)cc1NC(=O)CN(c1ccccc1F)S(C)(=O)=O | -1 | -0.47 | / | 0.5 | i | 0.0081 | 0.0058 | 0.03 | 0.007 | 0.02 | 0.009
CCOc1ccc(C(CC(=O)O)NC(=O)C(Sc2ccccc2)c2ccccc2)cc1 (stereo unspecified) | 0 | -0.019 | -4* | 0.58 | i | 0.0068 | ? | 0.023* | 0.0084 | ? | 0.012
Cc1cccc(C)c1Nc1nnc(SCC(=O)Nc2ncc(C(F)(F)F)cc2Cl)s1 | -1 | 0.15 | -6.5* | -1 | i | 0.0057* | 0.0069 | 0.025* | ? | 0.014* | 0.0093
O=C(Nc1ccc(Nc2ccccc2)cc1)c1ccc(Br)o1 | 4 | 0.23 | -5.7* | / | i | ? | 0.0048 | 0.03 | 0.0067 | 0.013* | ?
SMILES | DTT redox prof | Dynein transport | Cl transport mod | ROMK primary | Autophagy mod | KCC2 sec1 | KCC2 bumet counter | KCC2 sec2 | HEK293 Tl flux | KCC2 retest ouab | HEK293 Tl flux2
CC(O)CC(C(=O)NNc1ccccc1)C(=O)NNc1ccccc1 (stereo unspecified) | 0 | -0.019 | -0.017 | 0.69 | i | / | / | / | / | / | /
O=C1CC(N2CCN(c3ccccc3)CC2)C(=O)N1Cc1ccc(Cl)cc1 (stereo unspecified) | 0 | 0.22 | -0.75 | -0.0074 | i | / | / | / | / | / | /
CNC(=S)N=Nc1c(O)[nH]c2ccccc12 | 0 | 1.2 | 4.1* | -0.79 | i | 0.011 | 0.021* | 0.034 | 0.011* | 0.024 | 0.012*
CCOc1cccc(C2C(C(=O)c3ccc(C)o3)=C(O)C(=O)N2Cc2ccncc2)c1 (stereo unspecified) | 2 | 0.31 | / | / | i | / | / | / | / | / | /
Cc1ccc(C)c(Cn2nnc3c(=O)[nH]c(C(=O)NCc4ccco4)nc32)c1 | -1 | 1.8 | -5.7* | -0.066 | i | 0.005 | 0.005 | 0.023* | 0.0062* | 0.014* | ?
CCOC(=O)c1cccc(C(=O)Nc2nc3ccc(OC)cc3s2)n1 | -1 | 1.4 | 91* | -0.33 | i | 0.027* | 0.079* | ? | 0.041* | 0.041* | 0.039*
CCc1ccc(-c2csc3[n+]2CCN3C(C)=O)cc1 | -3 | -0.29 | 0.21 | / | i | / | / | / | / | / | /
O=C(N/N=C/c1cn(-c2cccs2)nc1-c1ccccc1)c1ccccc1O | 0 | 2.7 | 5.4* | -0.088 | i | 0.0096 | 0.019* | 0.032 | 0.011* | 0.023 | ?
COc1cc(/C=N/NC(=O)c2csc3c2CCCC3)cc(OC)c1O | 0 | -0.42 | -1.2 | -0.44 | i | / | / | / | / | / | /
Cc1cc(C)c(S(=O)(=O)Nc2cccc3nsnc23)c(C)c1 | 0 | -0.66 | 23* | 0.39 | i | 0.018* | 0.074* | 0.037 | 0.041* | 0.074* | 0.019*

Source: PubChem (several laboratories)
